High-throughput results (PubChem)
This is a sample that favours compounds with a hit; in the whole collection about 2.1% have one here.
UCH37 DUB inh: blocks the human deubiquitinase UCH37; Q9Y5K5; purified proteasome/UCH37, Ub-AMC cleavage fluorescence; inhibition, % (test concentration not listed); 0.33% of 330,000 active;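 active means mean inhibition over replicate wells above about 20%, limit read from the data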;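 further: 0% = compound-free wells with enzyme and 100% = wells lacking proteasome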
Target sequence (Q9Y5K5 whole entry, looked up): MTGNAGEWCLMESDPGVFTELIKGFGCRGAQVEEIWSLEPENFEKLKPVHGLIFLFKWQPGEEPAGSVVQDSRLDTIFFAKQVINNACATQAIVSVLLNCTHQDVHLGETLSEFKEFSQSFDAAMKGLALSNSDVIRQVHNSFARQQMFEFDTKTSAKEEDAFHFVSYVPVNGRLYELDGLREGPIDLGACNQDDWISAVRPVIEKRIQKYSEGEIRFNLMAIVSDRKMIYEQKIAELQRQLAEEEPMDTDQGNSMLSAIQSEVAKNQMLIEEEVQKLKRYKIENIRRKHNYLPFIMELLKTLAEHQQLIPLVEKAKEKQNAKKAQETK
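Signal – fluorescence, ex 355 nm, em 460 nm · System – Proteasome-bound UCH37 · Input – 0.15 nM proteasome as dispensed · Timing – 30 min preincubation with enzyme, 25 min cleavage at room temperature · Read-out basis – percent inhibition of cleavage signal versus uninhibited and no-proteasome wells · Medium – Tris-HCl pH 7.4 with ATP-MgCl2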
HKDC1 inh: blocks human hexokinase HKDC1 activity. recombinant HKDC1, G6PDH/diaphorase resazurin coupled fluorescence. inhibition, % at 20 µM. 0.16% of 340,000 active;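 active means inhibition above about 35% when tested at 20 µM, limit read from the data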;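 further: plate controls were DMSO wells with enzyme for no effect and DMSO wells lacking enzyme for full effect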
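Assay system: recombinant HKDC1 hexokinase; detection: coupled resazurin fluorescence, excitation 525 nm, emission 613 nm; benchmarks: DMSO-plus-enzyme-mix negative control, buffer-substituted positive control; compound dosing: single 20 µM dose; schedule: 90 min at room temperature in dark; also added: glucose plus 1 mM ATP as hexokinase substrates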
PfG6PD inh: PfG6PD (Plasmodium falciparum) enzyme inhibition; PfGluPho enzyme, NADPH resazurin-diaphorase fluorescence; inhibition, % at 20 µM; 0.78% of 350,000 active;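 active means inhibition reaching at least a set limit at 20 µM in the primary screen, cut at about 59% in these data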;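 further: 0% = DMSO wells with substrate and 100% = DMSO wells lacking glucose-6-phosphate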
Beta2AR agonist: human beta-2 adrenergic receptor agonism by FAP. Am2.2-beta2AR cells, FAP receptor internalization, flow cytometry. response, % (no concentration beside the values). 0.43% of 340,000 active;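 active means response above a set limit, near 3 SD of response in nonfluorescent compounds, cut at about 42% in these data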
aDG glyco act: alpha-DG glycosylation activation; Pro5-aDG cells, alpha-DG glycosylation AlphaScreen (IIH6); 0% Pro5, 100% B10-LARGE cell signal; activation, % at 10 µM; 0.22% of 360,000 active;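 active means activation of at least 8% versus controls, or a plate z-score of at least 8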;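 further: Pro5 are CHO cells carrying HIG-tagged alpha-DG that lacks glycosylation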
H9c2 protect: modulators protecting cardiomyocytes from myocardial damage; H9c2 cardiomyocytes, H2O2 injury protection, ATPLite, 2 h; protection from H2O2 cell death, % at 20 µM; 0.63% of 360,000 active; AID 588492;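 active means compounds giving at least 50% protection of heart cells from peroxide-induced death in the single-dose screen, raw or plate-pattern-corrected value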;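 further: 0% = DMSO wells with peroxide and 100% = DMSO wells without peroxide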
* marks the source's active call; other numbers are inactive results; i = inactive; · = not tested or not shown; ! = not confirmed by another sample.

SMILES	UCH37 DUB inh	HKDC1 inh	PfG6PD inh	Beta2AR agonist	aDG glyco act	H9c2 protect
Cn1cc([N+](=O)[O-])c(C(=O)NN=Cc2c[nH]c3ccccc23)n1	8	·	·	·	·	·
CC(=O)c1ccc(N2CCN(C(=O)C3CCCN(c4ncnc5c4nc4n5CCCCC4)C3)CC2)cc1 (stereo not given)	1	21	15	3	0	55*
N#C/C(=C\c1c(Cl)cccc1Cl)c1nc2ccccc2[nH]1	-87	0	2	56*	0	-11
COc1cc(/C=c2\s/c(=C(/C#N)C(=O)N3CCCC3)n(-c3ccccc3)c2=O)ccc1O	·	-3	-7	-4	-1	58*
Cc1ccc(-c2nn(-c3ccccc3)cc2C2CC(c3cccs3)=NN2C(=O)CCCC(=O)O)cc1 (stereo not given)	-14	9	-35	69*	0	7
COc1cc(C=c2sc3n(c2=O)C(c2ccccc2)C(c2ccccc2)=NN=3)ccc1O (stereo not given)	-4	·	·	·	·	·
CC1CCN(CC(=O)N2CCCc3c2c(=O)oc2ccc(OCc4ccccc4)cc32)CC1	-4	-1	9	15	0	-26
O=C(NN=Cc1cccs1)C1CC(=O)N(c2ccccc2)C1 (stereo not given)	3	·	·	·	·	·
COc1cccc2sc(N(CCCN(C)C)C(=O)c3ccc(S(=O)(=O)N4CCc5ccccc5C4)cc3)nc12	2	-1	-14	56*	0	-22
Cn1c(=O)c2nnn(N=C(c3ccccc3)C3CC3)c2n(C)c1=O	34*	·	·	·	·	·
COCc1cc(C)n(CC(=O)NN=Cc2ccc(-c3ccc(Cl)c(C(=O)O)c3)o2)c(=O)c1C#N	-35	·	·	·	·	·
Cc1cccc(C(=O)N/N=C2\CS(=O)(=O)N(C)c3ccsc32)c1	·	-13	-14	-1	1	64*
CNC(=O)c1ccc(-c2sc3nc(N4CCOCC4)c4c(c3c2N)CCCC4)o1	-407	4	-4	20	-1	80*
CC(Oc1ccc(-c2ccccc2)cc1)C(=O)NN=Cc1cccnc1 (stereo not given)	2	·	·	·	·	·
CCN(CC)CCn1c(NC(=O)c2ccccc2O)nc2ccccc21	-129	-9	18	-3	0	30
Cc1ccc(CN=Cc2[nH]c3ccc(Br)c(Cl)c3c2O)cc1	7	12	17	-231	3.9*	0
O=C(CN1c2ccccc2Sc2ccccc21)NN=Cc1ccccc1	5	·	·	·	·	·
CNC(=O)c1ccc(-c2sc3nc(N4CCOCC4)c4c(c3c2N)CC(C)(C)OC4)o1	-425	6	17	18	0	97*
CCNS(=O)(=O)c1ccc(NC(=O)c2cccnc2)cc1	2	8	-15	-8	17*	1
c1cc2[nH]snc2c2nc(C3CC3)nc12	2	3	23	36	0	86*
CCCC(=O)Nc1ccc(C(=O)NN=Cc2cccnc2)cc1	4	·	·	·	·	·
CC(Nc1nc(-c2cccnc2)nc2ccccc12)c1ccccc1 (stereo not given)	·	·	27	·	0	-1
CCOc1ccccc1N=C1SC(CC(=O)Nc2ccc(OC)cc2OC)C(=O)N1CCC1=CCCCC1 (stereo not given)	8	-3	19	67*	0	0
Cc1cc(NC(=O)c2ccc3c(c2)OCCO3)ccc1NC(=O)c1ccco1	5	-2	18	-5	0	-16
CCOC(=O)C1=C(O)/C(=C/c2ccc(-c3ccccc3C(=O)O)o2)SC1=Nc1ccc(C)cc1	·	10	1	-54	0	-3
SMILES	UCH37 DUB inh	HKDC1 inh	PfG6PD inh	Beta2AR agonist	aDG glyco act	H9c2 protect
CCCNC(=O)c1c(N)n(-c2cccc(OC)c2)c2nc3ccccc3nc12	-425	3	15	15	1	55*
O=C(NN=Cc1cc(Br)c(O)c(Br)c1)C1CC1	-13	·	·	·	·	·
CCOC(=O)C1=C(COC(=O)/C=C/c2ccc(F)cc2)NC(=O)NC1C (stereo not given)	·	·	-7	·	0	45*
COc1ccc(-n2cc(-c3ccc(C)cc3)[n+]3c2SCC3)cc1	35*	10	-5	7	0	-21
CN(C)c1ccc(C=NNC(=O)c2cccc3cc[nH]c23)cc1	-78	·	·	·	·	·
CCOc1cccc(C=Nc2cc(C)cc(C)c2O)c1O	2	5	38	10	0	93*
COc1ccc(N2C(=O)[C@@H]3[C@H](C2=O)[C@H]2c4ccccc4C=CN2[C@@H]3C(=O)Nc2ccccc2)cc1	30*	1	-8	7	0	-14
CC(CCc1ccc2c(c1)OCO2)=NN=C(N)SC1CC(=O)N(c2ccccc2F)C1=O (stereo not given)	-1	·	·	·	·	·
COc1cc(/C=C(\C#N)c2nc3ccc(C)cc3[nH]2)c([N+](=O)[O-])cc1OC	10	5	20	15	0	85*
Cc1cc[n+](-c2[nH]c(=O)sc2C=NNC([S-])=Nc2ccccc2)cc1	23*	·	·	·	·	·
CCC(C(=O)Oc1c(C(C)C)cccc1C(C)C)c1ccccc1 (stereo not given)	33*	-1	7	9	0	-8
COc1ccc(CS(=O)(=O)/C(Cl)=C(/Cl)C(=O)Nc2ccc(OC)nc2)cc1	5	15	11	48*	-1	-40
Cc1cc(NC(=O)C2CCCCC2)nc2c1c(=O)oc1ccccc12	2	7	16	-6	-1	101*
NC(=O)/C=C/C(=O)Nc1ccc(Cl)cc1	3	-4	-1	-1	0	-35
Cc1ccc(-c2n[nH]c(=S)c3ccccc23)cc1S(=O)(=O)NCC1CCCO1 (stereo not given)	6	-4	7	-5	0	12
O=S(=O)(O)c1cccc(N=Nc2c(O)ccc3ccccc23)c1	22*	3	6	-8	0	0
COC(=O)c1c(NC(=O)c2nc3ccccc3s2)sc2c1CCN(C(C)=O)C2	-5	2	18	0	0	58*
CC(=NNC(=O)c1cccnc1)c1ccccc1	2	·	·	·	·	·
CCCC(C)c1nnc(NC(=O)CCS(=O)(=O)c2ccccc2)s1 (stereo not given)	5	-16	75*	-8	2	-6
O=C(NN=Cc1ccc(O)c([N+](=O)[O-])c1)C1CC1(c1ccccc1)c1ccccc1 (stereo not given)	9	·	·	·	·	·
COc1ccc(CCC(=O)OCC(=O)c2c(N)n(CC(C)C)c(=O)n(C)c2=O)cc1	-2	5	3	1	6	-14
CCCn1c(NC(=O)c2cccc(S(=O)(=O)N3CCCC3)c2)nc2ccccc21	-11	-20	23	11	0	99*
Cc1ccc(OCC(=O)Nc2nc(-c3ccccn3)cs2)c(C)c1	5	5	19	6	0	53*
CC(=O)Nc1ccc2c3c(cccc13)C(=O)N(c1ccccc1)C2=O	i	-8	0	-6	0	-3
